{
  "source": "ChEMBL document CHEMBL4196022",
  "about": "“Alkynyl-containing phenylthiazoles: Systemically active antibacterial agents effective against methicillin-resistant Staphylococcus aureus (MRSA)” (Eur J Med Chem, 2018)",
  "key": {"[1]": {"system": "Staphylococcus aureus", "assay": "Bactericidal activity against methicillin-resistant Staphylococcus aureus USA300 up to 18 hrs by broth microdilution assay", "assay_type": "functional", "settings": "USA300, 18 h, read-out: MBC99.9; call rule not given here"}, "[2]": {"system": "Staphylococcus aureus", "assay": "Bactericidal activity against methicillin-resistant Staphylococcus aureus NRS107 up to 18 hrs by broth microdilution assay", "assay_type": "functional", "settings": "NRS107, 18 h, read-out: MBC99.9"}, "[3]": {"system": "Staphylococcus aureus", "assay": "Bactericidal activity against methicillin resistant Staphylococcus aureus NRS123 (USA400) up to 18 hrs by broth microdilution assay", "assay_type": "functional", "settings": "read-out: MBC99.9"}, "[4]": {"system": "Staphylococcus aureus", "assay": "Antibacterial activity against vancomycin-resistant Staphylococcus aureus VRS10 after 20 hrs by broth microdilution assay", "assay_type": "functional", "settings": "VRS10, 20 h", "in_short": "(§1)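 Broth microdilution per CLSI in cation-adjusted Mueller Hinton broth. Compounds serially diluted, in triplicate. Incubation at 37 °C for at least 20 hours. MIC taken as the lowest concentration with no visible bacterial growth.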"}, "[5]": {"system": "Staphylococcus aureus", "assay": "Antibacterial activity against vancomycin-resistant Staphylococcus aureus VRS11a after 20 hrs by broth microdilution assay", "assay_type": "functional", "in_short": "as §1"}, "[6]": {"system": "Staphylococcus aureus", "assay": "Antibacterial activity against vancomycin-resistant Staphylococcus aureus VRS12 after 20 hrs by broth microdilution assay", "assay_type": "functional", "settings": "VRS12, 20 h", "in_short": "as §1"}, "[7]": {"system": "Staphylococcus aureus", "assay": "Ratio of MBC to MIC for methicillin-resistant Staphylococcus aureus USA300", "assay_type": "functional", "in_short": "(§2)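 MBC/MIC ratio. […] MBC by plating no-growth wells onto tryptic soy agar at 37 °C for at least 18 h; taken as the concentration giving 99.9% growth inhibition.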"}, "[8]": {"system": "Staphylococcus aureus", "assay": "Ratio of MBC to MIC for methicillin-resistant Staphylococcus aureus NRS119", "assay_type": "functional", "in_short": "as §2"}, "[9]": {"system": "Staphylococcus aureus", "assay": "Ratio of MBC to MIC for methicillin-resistant Staphylococcus aureus NRS123 (USA400)", "assay_type": "functional", "in_short": "as §2"}, "[10]": {"system": "Staphylococcus aureus", "assay": "Ratio of MBC to MIC for vancomycin-resistant Staphylococcus aureus VRS10", "assay_type": "functional", "in_short": "as §2"}, "[11]": {"assay": "Selectivity index, ratio of toxic concentration for human HRT18 cells to MIC for methicillin-resistant Staphylococcus aureus", "assay_type": "toxicity", "settings": "read-out: Selectivity Index"}, "[12]": {"target": "T1, Undecaprenyl-diphosphatase (Escherichia coli (strain K12), UniProt P60932)", "T1 sequence (P60932 whole entry)": "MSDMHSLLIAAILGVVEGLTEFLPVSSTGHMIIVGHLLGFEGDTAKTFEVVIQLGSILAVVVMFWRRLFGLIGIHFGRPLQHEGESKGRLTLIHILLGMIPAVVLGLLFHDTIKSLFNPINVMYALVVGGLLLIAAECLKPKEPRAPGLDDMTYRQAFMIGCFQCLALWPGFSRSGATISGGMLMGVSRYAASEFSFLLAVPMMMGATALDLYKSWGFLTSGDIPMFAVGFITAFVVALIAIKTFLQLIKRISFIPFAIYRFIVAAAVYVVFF", "assay": "Inhibition of Escherichia coli UPPP expressed in Escherichia coli C41(DE3) using FPP as substrate preincubated for 15 mins followed by substrate addition measured after 20 mins by malachite green assay"}, "[13]": {"target": "T2, Farnesyl pyrophosphate synthase (Homo sapiens, UniProt P14324)", "T2 sequence (P14324 whole entry)": "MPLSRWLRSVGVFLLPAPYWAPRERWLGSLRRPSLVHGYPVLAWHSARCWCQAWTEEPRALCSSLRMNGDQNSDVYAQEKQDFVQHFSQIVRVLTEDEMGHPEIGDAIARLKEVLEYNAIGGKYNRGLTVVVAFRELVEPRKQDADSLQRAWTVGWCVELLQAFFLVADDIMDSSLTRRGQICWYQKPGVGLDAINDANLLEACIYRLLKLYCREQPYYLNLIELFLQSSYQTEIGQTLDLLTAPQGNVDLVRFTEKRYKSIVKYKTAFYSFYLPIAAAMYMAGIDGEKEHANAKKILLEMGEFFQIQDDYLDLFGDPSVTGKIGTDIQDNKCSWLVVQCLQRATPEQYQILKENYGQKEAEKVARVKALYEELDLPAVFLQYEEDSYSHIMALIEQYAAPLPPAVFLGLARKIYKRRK", "assay": "Inhibition of human FPPS"}, "[14]": {"target": "T3, Ditrans,polycis-undecaprenyl-diphosphate synthase ((2E,6E)-farnesyl-diphosphate specific) (Escherichia coli (strain K12), UniProt P60472)", "T3 sequence (P60472 whole entry)": "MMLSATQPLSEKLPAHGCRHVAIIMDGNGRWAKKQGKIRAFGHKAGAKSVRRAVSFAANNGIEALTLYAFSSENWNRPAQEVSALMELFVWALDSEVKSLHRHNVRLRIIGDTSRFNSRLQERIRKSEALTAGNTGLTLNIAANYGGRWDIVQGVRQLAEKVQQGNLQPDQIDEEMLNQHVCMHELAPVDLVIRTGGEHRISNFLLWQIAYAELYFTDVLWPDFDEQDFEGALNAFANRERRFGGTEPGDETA", "assay": "Inhibition of Escherichia coli UPPS using IPP and FPP as substrate preincubated for 30 mins followed by substrate addition measured after 20 mins by malachite green phosphate assay"}, "[15]": {"assay": "Apparent permeability from apical to basolateral side in human Caco2 cells at 10 uM after 60 mins by LC-MS/MS analysis", "assay_type": "ADME, cell-based", "settings": "caco-2, 1 h", "in_short": "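Caco-2 monolayers were seeded at 1 × 10^5 cells/cm2 and differentiated for three weeks. Test article was at 10 μM (1% DMSO) in HBSS-MES pH 6.5 or HBSS-HEPES pH 7.4 and added to the donor side. Incubation ran 60 min (A→B) or 40 min (B→A), and receiver buffer was analysed by LC/MS/MS. Lucifer yellow and fluorescein checked monolayer integrity. Efflux ratio = Papp(B→A)/Papp(A→B).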"}, "[16]": {"assay": "Half life in human liver microsomes at 0.1 uM preincubated for 5 mins followed by NDAPH addition measured up to 60 mins by HPLC-MS/MS analysis", "settings": "1 h"}, "[17]": {"system": "Rattus norvegicus", "assay": "Volume of distribution at steady state in Sprague-Dawley rat at 2 uM administered as single iv bolus dose by LC-MS/MS analysis", "assay_type": "ADME, organism-based", "settings": "in vivo", "in_short": "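Male naïve Sprague-Dawley rats (three animals) received an IV bolus of a 2 μM solution. EDTA-K2 blood was sampled over 12 h post dose. Plasma was protein-precipitated with acetonitrile and quantified by LC/MS/MS. Parameters came from two-compartmental pharmacokinetic analysis.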"}, "[18]": {"system": "Staphylococcus aureus", "assay": "Antibacterial activity against methicillin-resistant Staphylococcus aureus USA300 in neutropenic Balb/c mouse thigh infection model assessed as reduction in bacterial burden in thigh at 20 mg/kg, ip administered twice at 2 and 12 hrs post infection and measured at 24 hrs post infection relative to control", "assay_type": "functional", "design": "scale not given: the % may be the effect or the level left", "in_short": "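Female BALB/c mice, 6–8 weeks old, n=5, made neutropenic with i.p. cyclophosphamide 150 and 100 mg/kg on days −4 and −1. Right thigh injected with 100 μL of 5.35×10^7 CFU/mL USA300. […] Thighs harvested at 24 h and counted as CFU/g on mannitol salt agar.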"}, "[19]": {"system": "Mus musculus", "assay": "Toxicity in wounded skin area of Balb/c mouse infected with methicillin-resistant Staphylococcus aureus USA300 at 2% administered topically twice daily for 5 consecutive days measured 12 hrs post last dose", "assay_type": "organism-based", "settings": "in vivo, topical_or_ocular", "in_short": "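Female Balb/c mice, 8 weeks old, n=5 per group. Intradermal injection of 40 μL of 1.32×10^9 CFU/mL USA300; a wound formed by ~66 h. Treated topically with a 2% suspension in petroleum jelly twice daily for 5 days; the vehicle group served as control. Wounds excised 12 h after the last dose, homogenized in PBS and plated on mannitol salt agar; sites also observed for redness and swelling.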"}},
  "data": [
    {"smiles": "C/C(=N\\NC(=N)N)c1sc(-c2ccc(C#CC3CC3)cc2)nc1C", "values": [
      {"measurement": "MBC", "setting": "[1]", "value": 4, "unit": "µg/mL"},
      {"measurement": "MBC", "setting": "[2]", "value": 2, "unit": "µg/mL"},
      {"measurement": "MBC", "setting": "[3]", "value": 2, "unit": "µg/mL"},
      {"measurement": "MIC", "setting": "[4]", "value": 2, "unit": "µg/mL"},
      {"measurement": "MIC", "setting": "[5]", "value": 2, "unit": "µg/mL"},
      {"measurement": "MIC", "setting": "[6]", "value": 2, "unit": "µg/mL"},
      {"measurement": "Ratio", "setting": "[7]", "value": "<=3"},
      {"measurement": "Ratio", "setting": "[8]", "value": "<=3"},
      {"measurement": "Ratio", "setting": "[9]", "value": "<=3"},
      {"measurement": "Ratio", "setting": "[10]", "value": "<=3"},
      {"measurement": "selectivity ratio", "setting": "[11]", "value": "7 to 31"},
      {"measurement": "IC50", "setting": "[12]", "value": 8.1, "unit": "µM"},
      {"measurement": "inhibition (INH)", "setting": "[13]", "value": "Not Active"},
      {"measurement": "IC50", "setting": "[14]", "value": 38, "unit": "µM"},
      {"measurement": "Papp", "setting": "[15]", "value": 0.05, "unit": "×10⁻⁶ cm/s"},
      {"measurement": "t1/2", "setting": "[16]", "value": 4.87, "unit": "h"},
      {"measurement": "Vdss", "setting": "[17]", "value": 5.51, "unit": "L"},
      {"measurement": "Activity", "setting": "[18]", "value": 77, "unit": "%"},
      {"measurement": "Activity", "setting": "[19]", "value": "Non-Toxic"}
    ]}
  ]
}
